Assay results: the M2OR odorant receptor database
Changes are numbered by the printed parent chain.

Assays:
Conditions in all cases: stereoisomer not certain
OR52I1 (Homo sapiens) = biological target: T1, OR52I1 (Homo sapiens) (UniProt Q8NGK6)
T1 sequence (whole entry): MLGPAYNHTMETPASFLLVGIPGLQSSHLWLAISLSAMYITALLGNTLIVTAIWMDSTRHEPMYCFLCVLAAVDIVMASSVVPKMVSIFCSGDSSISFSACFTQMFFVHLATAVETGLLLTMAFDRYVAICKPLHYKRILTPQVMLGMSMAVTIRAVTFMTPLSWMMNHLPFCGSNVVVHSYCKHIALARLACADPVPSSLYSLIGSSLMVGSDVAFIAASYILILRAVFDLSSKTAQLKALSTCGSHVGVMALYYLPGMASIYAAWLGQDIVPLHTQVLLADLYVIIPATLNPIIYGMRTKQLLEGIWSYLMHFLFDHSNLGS
Outline: (§1)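 Transient luciferase assays in mammalian cell lines were common, though methods varied by source. The values come from published papers and their supplementary material, with extra details from the original authors when needed. Responsive refers to a measured signal the original authors judged statistically different from baseline, and non-responsive (inactive) to the remainder.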

OR52I2 (Homo sapiens) = biological target: T2, OR52I2 (Homo sapiens) (UniProt Q8NH67)
T2 sequence (whole entry): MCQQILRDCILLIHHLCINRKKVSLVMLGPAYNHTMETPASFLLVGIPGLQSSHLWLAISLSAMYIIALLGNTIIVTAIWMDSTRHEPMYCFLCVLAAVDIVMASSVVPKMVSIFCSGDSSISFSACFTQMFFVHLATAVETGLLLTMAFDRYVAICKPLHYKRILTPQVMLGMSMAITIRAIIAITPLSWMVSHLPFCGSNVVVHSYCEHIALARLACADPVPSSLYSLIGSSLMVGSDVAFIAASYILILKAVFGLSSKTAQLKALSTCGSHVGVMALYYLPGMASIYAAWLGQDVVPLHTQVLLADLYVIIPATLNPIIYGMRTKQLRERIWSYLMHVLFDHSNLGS
Outline: as §1

OR52J3 (Homo sapiens) = OR52J3 (Homo sapiens) (UniProt Q8NH60)
Outline: as §1

OR52K1 (Homo sapiens) = biological target: T3, OR52K1 (Homo sapiens) (UniProt Q8NGK4)
T3 sequence (whole entry): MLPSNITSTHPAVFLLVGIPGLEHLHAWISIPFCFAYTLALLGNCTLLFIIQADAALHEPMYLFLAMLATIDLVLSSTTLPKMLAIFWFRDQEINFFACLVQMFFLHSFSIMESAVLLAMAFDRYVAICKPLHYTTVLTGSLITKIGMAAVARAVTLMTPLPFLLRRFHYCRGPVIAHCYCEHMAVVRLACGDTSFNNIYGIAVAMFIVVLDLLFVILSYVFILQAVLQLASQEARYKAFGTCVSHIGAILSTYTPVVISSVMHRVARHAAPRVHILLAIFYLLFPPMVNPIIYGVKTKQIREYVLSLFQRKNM
Outline: as §1

OR52K2 (Homo sapiens) = biological target: T4, OR52K2 (Homo sapiens) (UniProt Q8NGK3)
T4 sequence (whole entry): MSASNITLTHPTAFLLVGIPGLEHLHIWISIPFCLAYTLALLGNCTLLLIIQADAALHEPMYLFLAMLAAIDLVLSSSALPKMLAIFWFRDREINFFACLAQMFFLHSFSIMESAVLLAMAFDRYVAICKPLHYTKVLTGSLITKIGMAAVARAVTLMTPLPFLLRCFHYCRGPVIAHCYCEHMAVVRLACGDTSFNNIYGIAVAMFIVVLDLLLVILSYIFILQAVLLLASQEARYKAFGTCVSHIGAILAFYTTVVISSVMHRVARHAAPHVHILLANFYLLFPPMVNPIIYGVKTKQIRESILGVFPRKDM
Outline: as §1

OR52L1 (Homo sapiens) [1] = biological target: T5, OR52L1 (Homo sapiens) (UniProt Q8NGH7)
T5 sequence (whole entry): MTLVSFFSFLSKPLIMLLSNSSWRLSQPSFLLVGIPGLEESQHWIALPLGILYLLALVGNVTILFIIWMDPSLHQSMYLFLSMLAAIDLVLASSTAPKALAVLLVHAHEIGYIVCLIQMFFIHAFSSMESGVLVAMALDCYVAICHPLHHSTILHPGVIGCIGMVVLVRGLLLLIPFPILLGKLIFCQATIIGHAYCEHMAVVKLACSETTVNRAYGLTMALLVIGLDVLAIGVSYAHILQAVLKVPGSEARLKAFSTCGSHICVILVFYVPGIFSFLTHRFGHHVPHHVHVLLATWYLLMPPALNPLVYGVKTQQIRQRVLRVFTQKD
Outline: as §1

OR52M1 (Homo sapiens) = biological target: T6, OR52M1 (Homo sapiens) (UniProt Q8NGK5)
T6 sequence (whole entry): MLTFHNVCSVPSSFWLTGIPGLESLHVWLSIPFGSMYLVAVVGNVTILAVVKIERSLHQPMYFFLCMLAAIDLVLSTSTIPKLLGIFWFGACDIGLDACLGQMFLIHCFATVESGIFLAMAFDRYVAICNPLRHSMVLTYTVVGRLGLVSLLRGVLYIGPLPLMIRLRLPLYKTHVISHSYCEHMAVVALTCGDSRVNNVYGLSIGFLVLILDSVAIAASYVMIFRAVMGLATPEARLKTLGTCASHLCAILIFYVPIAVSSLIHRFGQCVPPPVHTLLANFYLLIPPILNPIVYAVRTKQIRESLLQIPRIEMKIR
Outline: as §1

OR52N1 (Homo sapiens) = biological target: T7, OR52N1 (Homo sapiens) (UniProt Q8NH53)
T7 sequence (whole entry): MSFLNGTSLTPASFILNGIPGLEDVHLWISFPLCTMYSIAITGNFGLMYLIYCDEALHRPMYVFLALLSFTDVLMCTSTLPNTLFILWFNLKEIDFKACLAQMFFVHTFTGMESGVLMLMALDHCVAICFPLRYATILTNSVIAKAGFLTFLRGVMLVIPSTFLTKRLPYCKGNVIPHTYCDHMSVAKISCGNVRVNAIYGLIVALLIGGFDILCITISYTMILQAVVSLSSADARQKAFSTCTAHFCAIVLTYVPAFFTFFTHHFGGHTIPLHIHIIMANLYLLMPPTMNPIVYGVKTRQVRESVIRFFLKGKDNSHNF
Outline: as §1

OR52N2 (Homo sapiens) = biological target: T8, OR52N2 (Homo sapiens) (UniProt Q8NGI0)
T8 sequence (whole entry): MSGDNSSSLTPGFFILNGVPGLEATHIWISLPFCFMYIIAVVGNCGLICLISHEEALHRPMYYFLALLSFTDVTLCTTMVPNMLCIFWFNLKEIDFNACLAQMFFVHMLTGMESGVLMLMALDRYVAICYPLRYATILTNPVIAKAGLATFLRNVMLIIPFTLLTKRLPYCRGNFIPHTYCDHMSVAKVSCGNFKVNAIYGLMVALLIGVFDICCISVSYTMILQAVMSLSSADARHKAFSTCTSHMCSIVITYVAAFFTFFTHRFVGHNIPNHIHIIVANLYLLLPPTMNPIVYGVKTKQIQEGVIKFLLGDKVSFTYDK
Outline: as §1

OR52N4 (Homo sapiens) = biological target: T9, OR52N4 (Homo sapiens) (UniProt Q8NGI2)
T9 sequence (whole entry): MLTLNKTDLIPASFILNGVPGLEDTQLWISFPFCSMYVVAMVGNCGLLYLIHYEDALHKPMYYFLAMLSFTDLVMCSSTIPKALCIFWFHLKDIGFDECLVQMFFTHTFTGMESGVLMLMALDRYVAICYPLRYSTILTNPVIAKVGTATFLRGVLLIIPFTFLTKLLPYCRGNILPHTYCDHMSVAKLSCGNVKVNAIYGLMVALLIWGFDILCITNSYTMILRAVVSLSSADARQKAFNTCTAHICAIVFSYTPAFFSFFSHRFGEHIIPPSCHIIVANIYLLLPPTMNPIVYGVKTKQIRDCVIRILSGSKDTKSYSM
Outline: as §1

OR52N5 (Homo sapiens) = biological target: T10, OR52N5 (Homo sapiens) (UniProt Q8NH56)
T10 sequence (whole entry): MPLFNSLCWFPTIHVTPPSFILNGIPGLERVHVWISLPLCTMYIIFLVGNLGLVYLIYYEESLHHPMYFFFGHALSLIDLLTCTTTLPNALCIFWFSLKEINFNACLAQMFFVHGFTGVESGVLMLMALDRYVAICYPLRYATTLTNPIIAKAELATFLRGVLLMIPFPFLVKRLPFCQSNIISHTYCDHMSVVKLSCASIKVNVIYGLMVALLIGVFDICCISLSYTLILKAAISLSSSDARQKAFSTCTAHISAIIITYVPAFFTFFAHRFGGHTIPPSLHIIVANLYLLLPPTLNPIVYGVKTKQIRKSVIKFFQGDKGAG
Outline: as §1

OR52R1 (Homo sapiens) = biological target: T11, OR52R1 (Homo sapiens) (UniProt Q8NGF1)
T11 sequence (whole entry): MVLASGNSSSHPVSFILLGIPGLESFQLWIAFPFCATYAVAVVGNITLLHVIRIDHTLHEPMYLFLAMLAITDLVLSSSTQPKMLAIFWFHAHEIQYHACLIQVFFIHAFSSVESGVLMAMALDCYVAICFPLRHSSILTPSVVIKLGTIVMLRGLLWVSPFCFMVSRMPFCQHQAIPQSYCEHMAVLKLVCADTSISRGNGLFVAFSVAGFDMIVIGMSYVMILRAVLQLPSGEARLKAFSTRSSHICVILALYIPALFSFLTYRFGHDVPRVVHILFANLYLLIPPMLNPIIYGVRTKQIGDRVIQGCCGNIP
Outline: as §1

OR52W1 (Homo sapiens) = biological target: T12, OR52W1 (Homo sapiens) (UniProt Q6IF63)
T12 sequence (whole entry): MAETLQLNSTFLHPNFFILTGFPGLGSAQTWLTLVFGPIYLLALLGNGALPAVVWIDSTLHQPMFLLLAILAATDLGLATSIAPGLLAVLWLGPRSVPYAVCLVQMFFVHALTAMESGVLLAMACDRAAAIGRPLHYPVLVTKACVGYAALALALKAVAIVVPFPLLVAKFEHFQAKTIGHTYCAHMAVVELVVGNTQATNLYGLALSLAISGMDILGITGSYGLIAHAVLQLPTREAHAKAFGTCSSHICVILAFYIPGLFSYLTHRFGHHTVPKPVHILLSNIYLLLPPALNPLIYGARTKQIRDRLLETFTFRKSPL
Outline: as §1

OR56A1 (Homo sapiens) = biological target: T13, OR56A1 (Homo sapiens) (UniProt Q8NGH5)
T13 sequence (whole entry): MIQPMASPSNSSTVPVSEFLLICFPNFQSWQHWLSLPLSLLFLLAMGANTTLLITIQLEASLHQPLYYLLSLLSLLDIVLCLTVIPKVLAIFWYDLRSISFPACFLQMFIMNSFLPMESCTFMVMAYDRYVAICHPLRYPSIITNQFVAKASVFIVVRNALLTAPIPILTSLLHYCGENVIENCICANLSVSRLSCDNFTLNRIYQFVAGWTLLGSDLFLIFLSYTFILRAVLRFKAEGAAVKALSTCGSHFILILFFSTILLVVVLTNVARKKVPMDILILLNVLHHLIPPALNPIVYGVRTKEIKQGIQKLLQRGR
Outline: as §1

OR56A3 (Homo sapiens) = biological target: T14, OR56A3 (Homo sapiens) (UniProt Q8NH54)
T14 sequence (whole entry): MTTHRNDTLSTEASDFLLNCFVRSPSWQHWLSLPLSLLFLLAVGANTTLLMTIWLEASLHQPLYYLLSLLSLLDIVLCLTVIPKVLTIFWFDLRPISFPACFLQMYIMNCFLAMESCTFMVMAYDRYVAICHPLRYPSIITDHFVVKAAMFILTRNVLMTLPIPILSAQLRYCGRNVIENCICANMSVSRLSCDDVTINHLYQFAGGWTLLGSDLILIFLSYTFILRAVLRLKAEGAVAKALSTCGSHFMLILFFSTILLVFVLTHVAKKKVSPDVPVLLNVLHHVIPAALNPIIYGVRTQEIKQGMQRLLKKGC
Outline: as §1

OR56A4 (Homo sapiens) = biological target: T15, OR56A4 (Homo sapiens) (UniProt Q8NGH8)
T15 sequence (whole entry): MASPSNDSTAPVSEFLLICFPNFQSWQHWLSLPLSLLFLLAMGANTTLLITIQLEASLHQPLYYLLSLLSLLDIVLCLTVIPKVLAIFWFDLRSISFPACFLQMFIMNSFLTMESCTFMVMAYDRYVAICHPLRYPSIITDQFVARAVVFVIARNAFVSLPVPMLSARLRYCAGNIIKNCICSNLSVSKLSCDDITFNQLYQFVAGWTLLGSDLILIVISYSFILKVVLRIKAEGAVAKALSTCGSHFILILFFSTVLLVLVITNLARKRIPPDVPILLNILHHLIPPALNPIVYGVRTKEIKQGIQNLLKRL
Outline: as §1

OR56A5 (Homo sapiens) = biological target: T16, OR56A5 (Homo sapiens) (UniProt P0C7T3)
T16 sequence (whole entry): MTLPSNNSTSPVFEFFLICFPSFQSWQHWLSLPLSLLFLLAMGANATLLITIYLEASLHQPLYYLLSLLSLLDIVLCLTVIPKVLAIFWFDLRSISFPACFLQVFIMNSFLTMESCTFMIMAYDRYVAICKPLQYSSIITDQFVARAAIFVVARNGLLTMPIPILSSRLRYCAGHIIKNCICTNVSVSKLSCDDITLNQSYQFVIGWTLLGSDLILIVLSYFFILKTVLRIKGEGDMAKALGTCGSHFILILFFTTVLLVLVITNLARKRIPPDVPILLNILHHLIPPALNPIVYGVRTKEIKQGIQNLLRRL
Outline: as §1

OR56B1 (Homo sapiens) = biological target: T17, OR56B1 (Homo sapiens) (UniProt Q8NGI3)
T17 sequence (whole entry): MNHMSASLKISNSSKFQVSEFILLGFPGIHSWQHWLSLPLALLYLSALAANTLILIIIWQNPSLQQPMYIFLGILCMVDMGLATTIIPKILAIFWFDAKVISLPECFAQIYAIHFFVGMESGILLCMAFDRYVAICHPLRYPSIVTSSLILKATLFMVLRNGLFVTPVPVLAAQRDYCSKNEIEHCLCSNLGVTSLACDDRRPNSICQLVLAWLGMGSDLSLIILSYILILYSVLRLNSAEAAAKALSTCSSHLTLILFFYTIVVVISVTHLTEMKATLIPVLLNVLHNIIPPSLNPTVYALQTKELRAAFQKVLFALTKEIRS
Outline: as §1

OR52L1 (Homo sapiens) [2] = biological target: T18, OR52L1 (Homo sapiens) (UniProt Q8NGH7); remark: listed apart in the source
T18 sequence (whole entry): T5 sequence (whole entry) with C140R, C161R, K183T, W297R
Outline: as §1

Measured: odorant receptor agonist call

OR52J3 (Homo sapiens), sequence (Q8NH60 whole entry): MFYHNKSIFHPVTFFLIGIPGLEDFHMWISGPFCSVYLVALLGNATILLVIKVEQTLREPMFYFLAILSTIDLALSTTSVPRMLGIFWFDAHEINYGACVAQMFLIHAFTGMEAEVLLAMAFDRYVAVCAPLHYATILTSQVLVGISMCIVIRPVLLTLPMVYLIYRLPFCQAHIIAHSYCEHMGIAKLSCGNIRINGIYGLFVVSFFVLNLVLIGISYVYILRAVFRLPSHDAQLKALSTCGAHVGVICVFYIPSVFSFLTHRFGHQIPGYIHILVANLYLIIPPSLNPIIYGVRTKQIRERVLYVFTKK

CC(CO)CS (stereo not given)
not listed: OR52L1 (Homo sapiens) [2]
inactive: all other assays above

CC1=C(O)C(=O)C(C)O1 (stereo not given)
not listed: OR52L1 (Homo sapiens) [1] | OR56A4 (Homo sapiens)
inactive: all other assays above
